Bioassay records: PubChem, several laboratories
MT stabilize HCS: microtubule stabilizers in HeLa cells, primary screen, imaging, high-content imaging; AID 2205, 2009; % tubulin-high responders, % at 10 µM; HeLa tubulin immunostaining HCS, 24 h; share of cells brighter than vehicle mean+2SD; actives 0.83% (n = 200,000);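 active = plate Z-score above 3 for both tubulin-high and condensed-nucleus cell shares, with cell loss under 80%, at 10 µM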;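 also: anti alpha tubulin signal scored within the nucleus-defined area of each cell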
Lmaj promast: Leishmania major promastigote growth inhibition, primary screen; AID 1063, 2008; inhibition, % at 10 µM; Leishmania major promastigotes, resazurin fluorescence viability; actives 9% (n = 200,000); in the data active = inhibition above about 50%;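 also: promastigotes grown with compound for 44 hours at 28 °C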
b-catenin transl: modulators of beta-catenin nuclear translocation, primary screen, imaging, HeLa cells, immunofluorescence, high-content | nuclear translocation activity, % at 5 µM | actives 0.3% (n = 190,000) | AID 1665, 2009;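 active = nuclear translocation activity above 50% at 5 µM, with a well cell count of 50 or more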;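 also: per-cell ratio of nuclear to cytoplasmic median beta-catenin stain intensity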
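Read-out: Nuclear/cytoplasmic beta-catenin signal ratio, % activation | Assay system: Human HeLa cell line | Times: 24 h compound exposure at 37°C, 5% CO2 | Signal: Fluorescence imaging of beta-catenin antibody stain plus DAPI | Dosing: 5 µM primary, 0.02–20 µM confirmation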
CHOP inh: inhibitors of CHOP promoter induction, primary screen, cell-based, unfolded protein response, luciferase reporter; CHO-K1 CHOP-promoter luciferase, tunicamycin-induced, 15-18 h; inhibition, % at 10 µM; actives 3.8% (n = 220,000); AID 2732, 2010;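 active = compounds that reduced the stress-induced luciferase reporter signal by more than about 70% of percent inhibition, limit read from the data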
Dynein cargo inh: inhibitors of GR-EGFP nuclear translocation, primary screen, dynein cargo transport inhibitor project, imaging, high-content, 3617.4 mouse cells; actives 0.47% (n = 220,000); z-score, hits read low; test concentration mostly 20 µM; stimulated with dexamethasone, 1 µM; stronger effect = lower value; AID 1381, 2008;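 active = plate z-score of nuclear minus cytoplasmic receptor signal below a set negative limit, without overly bright fluorescence or cell loss, cut at about -3.5 in these data, passing the limit was not always enough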;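 also: z-score of nuclear minus cytoplasmic ring GR-EGFP intensity difference per well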
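Buffer or medium: tet-free medium with charcoal-stripped serum / Also added: dexamethasone agonist, 1.0 µM final, for 30 min / Timing: induction 48 h, compound 1 h, agonist 30 min / Measured by: high-content fluorescence imaging after fixation / Read-out: nuclear-to-cytoplasmic GR-EGFP distribution per well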
Autophagy mod: autophagy modulators in MEF cells, primary screen, imaging, high-content, MEF GFP-LC3; MEF GFP-LC3 puncta imaging; test concentration mostly 10 µM; calls only at 10 µM (by protocol); actives 0.98% (n = 190,000);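 active = percentage of spot-positive cells more than 3 SD above its plate mean, without a fluorescence outlier flag or 80% toxicity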
Large screens that a line does not name were inactive. The list is not random: actives were taken first. Their share in the collection is about 12%.

O=C(O)c1ccc(N/N=C2/CCCc3ccccc32)cc1	none (no result: MT stabilize HCS, Lmaj promast, Autophagy mod)
CC(C)Cn1c(N)c(C(=O)CSc2nc3ccccc3n2C)c(=O)n(C)c1=O	none
COC(=O)NNC(=O)CCCOc1ccc(Cl)cc1Cl	none
COc1ccc(OC)c(NC(=O)c2cnc(Nc3ccccc3OC)c3ccccc23)c1	MT stabilize HCS 19
CN(C)c1ccc(/C=C/c2nnnn2-c2ccccc2)cc1	Lmaj promast 56.3
CCOc1ccc(NC2=NC(C(=O)NCc3ccccc3)CC(=O)N2)cc1 (centres undefined)	none
O=C(NCC1CCCO1)c1ccc(N2CCCCC2)nc1 (centres undefined)	none
COc1ccc(NC(=S)Nc2ccc(S(=O)(=O)N3CCOCC3)cc2)c(OC)c1	none
Cc1cc(C)nc(SCc2ccc(C(=O)N/N=C/c3ccncc3)cc2)n1	none
COc1ccc(-c2nnc(NC(=O)c3ccc(F)cc3)o2)cc1	Lmaj promast 98
COc1ccc(C)cc1NC(=O)C(OC(=O)CNC(=O)c1cc(C)cc(C)c1)c1ccccc1 (centres undefined)	none
COc1ccc(/C=N/NC(=O)C(Cc2c[nH]c3ccccc23)NC(=O)OCC(C)C)cc1[N+](=O)[O-] (centres undefined)	Lmaj promast 99 (no result: b-catenin transl)
COc1cc(OC)cc(N(C(=O)C2COc3ccccc3O2)C(C(=O)NC2CCCCC2)c2ccc(O)cc2)c1 (centres undefined)	Lmaj promast 64
O=C(N/N=C/c1cccc([N+](=O)[O-])c1)c1ccc(COc2ccccc2-c2ccccc2)cc1	none
CCOC(=O)c1c(C)nc2sc3c(=O)n(-c4ccc(C(C)=O)cc4)nnc3c2c1-c1ccc(Cl)cc1	Lmaj promast 54.2
Nn1c(SCC(=O)Nc2ccc(F)cc2)nnc1-c1cccnc1	none
CCOC(=O)C(C)(C)N(Cc1cccc(C)c1)S(=O)(=O)c1ccc(Cl)c([N+](=O)[O-])c1	Lmaj promast 86
CCOC(=O)c1c(NC(=O)C[n+]2ccc(Cc3ccccc3)cc2)sc(C)c1C	Lmaj promast 53
NC(=O)Cn1nnc(-c2ccccc2NC(=O)c2cnccn2)n1	none
COc1cc(OC)cc(C(=O)NC(=S)Nc2cc3oc4ccccc4c3cc2OC)c1	none
O=C(NCC(c1cccs1)N1CCOCC1)c1cc([N+](=O)[O-])ccc1Cl (centres undefined)	none
CCCNC1=C(N(C(C)=O)c2cccc(F)c2)C(=O)c2ccccc2C1=O	Lmaj promast 99 (no result: b-catenin transl)
Cc1ccc(-n2ncc3c(NCc4ccccc4)ncnc32)cc1	CHOP inh 80
O=C(CN(Cc1ccccc1)S(=O)(=O)c1ccccc1)N/N=C/c1ccc2c(c1)OCO2	Lmaj promast 63
Cc1c(C#N)c(NC(=O)c2cccc(Cl)c2)n(Cc2ccccc2)c1C	none
CCN(CC)c1ccc(C=C(c2nnnn2-c2ccc(C)cc2)c2nnnn2-c2ccc(C)cc2)cc1	Autophagy mod active
COC(=O)c1ccc(Nc2nnc(-c3ccc(C)c(S(=O)(=O)NCC4CCCO4)c3)c3ccccc23)cc1 (centres undefined)	Lmaj promast 91.9
COc1cc(SC)ccc1C(=O)N(Cc1ccccc1)c1ccccn1	none (no result: MT stabilize HCS, Lmaj promast, Autophagy mod)
Cc1cc(C)cc(Oc2cc(NC(=O)c3cn(C)nc3C)cc([N+](=O)[O-])c2)c1	none (no result: b-catenin transl)
O=C(Nc1cc(C(F)(F)F)ccc1Cl)C1CCN(c2nnc(-n3cccc3)s2)CC1	CHOP inh 83
CCOC(=O)c1c(CNCCN(CC)CC)n(C)c2cc(Br)c(OC)cc12	Lmaj promast 100
COc1ccc(CC(=O)N2N=C(c3ccncc3)CC2(O)C(F)(F)F)cc1 (centres undefined)	MT stabilize HCS 15
Cc1nc(CNC(=O)CC2C(=O)NCCN2Cc2ccoc2)nc2c1CCCC2 (centres undefined)	none (no result: MT stabilize HCS, Lmaj promast, Autophagy mod)
CCOC(=O)N1CCN(c2nc(-c3ccc(F)cc3)cs2)CC1	CHOP inh 78 (no result: b-catenin transl)
Oc1cccc(C(O)CNCc2ccc(OCc3ccc(Cl)cc3Cl)cc2)c1 (centres undefined)	Lmaj promast 97.0, CHOP inh 103.8
COC(=O)c1c(NC(NC(=O)C(C)(C)C)C(Cl)(Cl)Cl)sc2c1CCC2 (centres undefined)	Lmaj promast 51.4, CHOP inh 77.6
CCCc1nnc(NC(=O)OCC)s1	none
CCc1ccc(C2CC(c3cccc(Cl)c3)n3nc(N)nc3N2)cc1 (centres undefined)	Lmaj promast 54.3
COC(=O)/C=C1/S/C(=N/N=C/c2ccc(N(C)C)cc2)NC1=O	none
